# Measurements as given in ChEMBL document CHEMBL1806497, “Design, synthesis and evaluation of N-benzoylindazole derivatives and analogues as inhibitors of human neutrophil elastase” (Bioorg Med Chem, 2011).
# Calls of active or inactive are those of the source. The calls are words filed in the database; no cut-off is given here.
# Assays:
# [1] = molecular target: T1, Neutrophil elastase (Homo sapiens) (UniProt P08246); experiment: Inhibition of human neutrophil elastase using N-methylsuccinyl-Ala-Ala-Pro-Val-7-amino-4-methyl-coumarin as substrate at < 55 uM measured every 30 secs for 10 mins by fluorescence microplate reader
# T1 sequence (whole entry): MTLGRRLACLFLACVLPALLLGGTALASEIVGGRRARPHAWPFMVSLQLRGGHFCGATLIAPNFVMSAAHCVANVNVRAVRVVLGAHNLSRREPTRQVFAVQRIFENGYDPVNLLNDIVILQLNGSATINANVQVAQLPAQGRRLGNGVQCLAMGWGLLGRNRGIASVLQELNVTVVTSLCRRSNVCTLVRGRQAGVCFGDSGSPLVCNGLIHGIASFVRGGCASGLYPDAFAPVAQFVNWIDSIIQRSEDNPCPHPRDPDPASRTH
# Procedure, shortened: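 20 mU/mL HNE in 200 mM Tris–HCl pH 7.5, 0.01% BSA, 0.05% Tween-20, 1% DMSO final, added to compound dilutions. Reaction started with 25 µM substrate, read every 30 s for 10 min at 25 °C (ex 355/em 460 nm). IC50 from % inhibition vs log concentration, at least six points; mean of ≥3 independent experiments.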
# [2] = Inhibition of human pancreatic chymotrypsin using Suc-Ala-Ala-Pro-Phe-7-amino-4-methylcoumarin as substrate by spectrophotometric analysis
# Procedure, shortened: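 30 nM chymotrypsin in 0.05 M Tris–HCl pH 8.0 with 100 µM substrate, 25 °C. Fluorescence read at ex 355/em 460 nm. IC50 from % inhibition vs log concentration, at least six points; mean of ≥3 experiments.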
# [3] = molecular target: T2, Neutrophil elastase (Homo sapiens, UniProt P08246); experiment: Inhibition of human neutrophil elastase using N-methylsuccinyl-Ala-Ala-Pro-Val-7-amino-4-methyl-coumarin as substrate measured every 30 secs for 10 mins by fluorescence microplate reader
# T2 sequence (P08246 whole entry): T1 sequence (whole entry)
# [4] = molecular target: T1, Neutrophil elastase (Homo sapiens); experiment: Inhibition of human neutrophil elastase assessed as cleavage of substrate N-methylsuccinyl-Ala-Ala-Pro-Val-7-amino-4-methyl-coumarin at 600 nM measured upto 120 mins by fluorescence microplate reader
# [5] = molecular target: Prothrombin (Homo sapiens, UniProt P00734); experiment: Inhibition of human plasma thrombin benzoyl-Phe-Val-Arg-7-amino-4-methylcoumarin as substrate by spectrophotometric analysis
# Procedure, shortened: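 Fluorescence read at ex 355/em 460 nm. IC50 from % inhibition vs log concentration, at least six points; mean of ≥3 experiments.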
# [6] = molecular target: T1, Neutrophil elastase (Homo sapiens); experiment: Competitive inhibition of human neutrophil elastase assessed as hydrolysis of fluorogenic substrate N-methylsuccinyl-Ala-Ala-Pro-Val-7-amino-4-methyl-coumarin by Lineweaver-Burk plot analysis
# Procedure, shortened: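 HNE kinetics with inhibitor at 0 and 40 nM over varied substrate concentrations; double-reciprocal Lineweaver–Burk plot, representative of three independent experiments.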
# [7] = molecular target: Urokinase-type plasminogen activator (Homo sapiens, UniProt P00749); experiment: Inhibition of human urine urokinase using benzyloxycarbonyl-Gly-Gly-Arg-7-amino-4-methylcoumarin as substrate by spectrophotometric analysis
# Procedure, shortened: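 30 U/mL urokinase in 0.1 M Tris–HCl pH 8.0 with 30 µM substrate, 25 °C. Fluorescence read at ex 355/em 460 nm. IC50 from % inhibition vs log concentration, at least six points; mean of ≥3 experiments.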
# [8] = molecular target: T1, Neutrophil elastase (Homo sapiens); experiment: Inhibition of human neutrophil elastase assessed as cleavage of substrate N-methylsuccinyl-Ala-Ala-Pro-Val-7-amino-4-methyl-coumarin at 600 nM after 10 hrs by fluorescence microplate reader
# Procedure, shortened: (§1)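 HNE incubated with compound at 600 nM; substrate cleavage followed fluorimetrically for the first 180 min and out to 10 h, with a vehicle control. More fluorogenic substrate added after the 10 h incubation to test residual enzyme activity.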
# [9] = molecular target: T1, Neutrophil elastase (Homo sapiens); experiment: Inhibition of human neutrophil elastase assessed as cleavage of substrate N-methylsuccinyl-Ala-Ala-Pro-Val-7-amino-4-methyl-coumarin at 600 nM after 5 hrs by fluorescence microplate reader; procedure, shortened: as §1
# [10] = molecular target: T1, Neutrophil elastase (Homo sapiens); experiment: Inhibition of human neutrophil elastase assessed as cleavage of substrate N-methylsuccinyl-Ala-Ala-Pro-Val-7-amino-4-methyl-coumarin at 600 nM measured upto 90 mins by fluorescence microplate reader; procedure, shortened: as §1
# [11] = Stability of the compound in aqueous buffer pH 7.3 assessed as hydrolysis of the compound after 10 hrs by spectrophotometric analysis; type: physicochemical; settings: pH 7.3, 10 h
# Procedure, shortened: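 Compound at 20 µM in 0.05 M phosphate buffer pH 7.3, 25 °C. Absorbance spectra (230–330 nm) scanned repeatedly over time to follow spontaneous hydrolysis; scans representative of two independent experiments.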
smiles,measurement,setting,value
O=C(Nc1ccccc1)c1nn(C(=O)c2ccc([N+](=O)[O-])cc2)c2ccccc12,inhibition,[1],inactive
O=C(Nc1ccccc1)c1nn(Cc2ccc(Cl)cc2)c2ccccc12,inhibition,[1],inactive
COC(=O)c1nn(C(=O)c2cccc(C)c2)c2ccccc12,IC50,[2],30 nM
same,IC50,[3],130 nM
same,inhibition,[4],Active
same,IC50,[5],5.1 µM
same,inhibition,[6],Active
same,IC50,[7],0.87 µM
same,inhibition,[8],inactive
CCOC(=O)c1nn(C(=O)c2cc(OC)c(OC)c(OC)c2)c2ccccc12,inhibition,[1],inactive
COc1cccc(C(=O)n2nc(C)c3ccccc32)c1,inhibition,[1],inactive
COC(=O)c1nn(C(=O)c2ccsc2)c2ccccc12,IC50,[2],260 nM
same,IC50,[3],310 nM
same,inhibition,[4],Active
same,inhibition,[9],50%
same,IC50,[7],12 µM
same,inhibition,[8],inactive
COC(=O)c1nn(C(=O)c2cccc(N)c2)c2ccccc12,inhibition,[1],inactive
O=C(Nc1ccccc1)c1nn(C(=O)c2ccccc2Cl)c2ccccc12,inhibition,[1],inactive
CCOC(=O)c1nn(C(=O)c2cccc(C(F)(F)F)c2)c2ccccc12,inhibition,[1],inactive
Cc1ccc(S(=O)(=O)n2nc(C(=O)Nc3ccccc3)c3ccccc32)cc1,inhibition,[1],inactive
CCOC(=O)c1nn(C(=O)c2cccc([N+](=O)[O-])c2)c2ccccc12,inhibition,[1],inactive
O=C(Nc1ccccc1)c1nn(S(=O)(=O)c2ccc(Cl)cc2)c2ccccc12,inhibition,[1],inactive
CC(C)OC(=O)c1nn(C(=O)c2ccccc2)c2ccccc12,IC50,[2],47 nM
same,IC50,[3],240 nM
same,inhibition,[4],Active
same,IC50,[5],7.8 µM
same,inhibition,[9],50%
same,IC50,[7],6.3 µM
same,inhibition,[8],inactive
CCCC(=O)n1nc(C(=O)OCC)c2ccccc21,IC50,[2],430 nM
same,IC50,[3],180 nM
same,IC50,[5],5.2 µM
same,inhibition,[9],inactive
same,IC50,[7],14 µM
same,inhibition,[10],Active
same,inhibition,[8],inactive
CCOC(=O)c1nn(CC(=O)c2ccccc2)c2ccccc12,inhibition,[1],inactive
CCOC(=O)c1nn(C(=O)Nc2cccc(OC)c2)c2ccccc12,inhibition,[1],inactive
CCOC(=O)c1nn(C(=O)c2cccc3ccccc23)c2ccccc12,inhibition,[1],inactive
O=C(Nc1ccccc1)c1nn(C(=O)c2ccncc2)c2ccccc12,inhibition,[1],inactive
CCOC(=O)c1nn(C(=O)c2ccccc2Cl)c2ccccc12,inhibition,[1],inactive
CCOC(=O)c1nn(C(=O)c2ccc([N+](=O)[O-])cc2)c2ccccc12,inhibition,[1],inactive
CCOC(=O)c1nn(C(=O)c2ccncc2)c2ccccc12,inhibition,[1],inactive
CCOC(=O)c1nn(C(=O)Nc2ccc(Cl)cc2)c2ccccc12,inhibition,[1],inactive
O=C(OCC(F)(F)F)c1nn(C(=O)c2ccccc2)c2ccccc12,IC50,[2],2.9 nM
same,IC50,[3],260 nM
same,inhibition,[4],Active
same,IC50,[5],6.7 µM
same,inhibition,[9],50%
same,IC50,[7],10 µM
same,inhibition,[8],inactive
O=C(O)c1nn(C(=O)c2ccccc2)c2ccccc12,inhibition,[1],inactive
COC(=O)c1nn(C(=O)c2ccccc2)c2ccccc12,IC50,[2],81 nM
same,IC50,[3],89 nM
same,inhibition,[4],Active
same,IC50,[5],14 µM
same,inhibition,[9],50%
same,inhibition,[6],Active
same,IC50,[7],1.2 µM
same,Stability,[11],Unstable
same,inhibition,[8],inactive
CCOC(=O)c1nn(C(=O)C2CCCCC2)c2ccccc12,inhibition,[1],inactive
O=C(Nc1ccccc1)c1nn(-c2ccc(Cl)cc2)c2ccccc12,inhibition,[1],inactive
